Screens as filed in PubChem BioAssay.
Rows were chosen to be rich in hits. Some 2.9% of all compounds tested hit in one or more screens of this group.
OX1R antag-1: OX1R (human) antagonism; O43613; OX1R-expressing cells, FRET antagonist read-out; inhibition, % at 6.6 µM; 330,000 tested, 1.8% active; in the data active = inhibition mostly above about 38%, no sharp cut-off; inactive = mostly below about 40%;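 note: 0% = agonist challenge alone and 100% = reference antagonist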
Target sequence (O43613 whole entry, looked up): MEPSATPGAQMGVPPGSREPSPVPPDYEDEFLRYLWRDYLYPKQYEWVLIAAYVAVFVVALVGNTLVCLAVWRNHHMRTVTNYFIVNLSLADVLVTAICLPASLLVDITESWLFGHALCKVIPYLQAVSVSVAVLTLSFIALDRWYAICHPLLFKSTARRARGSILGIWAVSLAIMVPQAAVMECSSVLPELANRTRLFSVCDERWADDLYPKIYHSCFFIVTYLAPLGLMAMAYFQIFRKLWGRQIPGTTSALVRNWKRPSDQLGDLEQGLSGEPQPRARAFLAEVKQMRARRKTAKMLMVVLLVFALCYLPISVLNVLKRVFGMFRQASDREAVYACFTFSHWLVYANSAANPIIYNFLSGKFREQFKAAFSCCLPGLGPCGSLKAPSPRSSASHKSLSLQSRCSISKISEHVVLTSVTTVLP
CHO parental Ca: counter-screen for OX1R antagonists: effect in parental CHO cells | parental CHO-K1, ATP-induced calcium, Fluo-8 fluorescence | inhibition, % at 5.6 µM | 330,000 tested, 0.63% active;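 active = inhibition above that plate's mean sample inhibition plus 3 SD, cut at about 26% in these data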;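 note: 0% = ATP-challenged DMSO wells and 100% = DMSO wells without ATP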
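Test system: parental CHO cells; detection: calcium-sensitive Fluo-8 fluorescence; evaluation: percent inhibition of calcium signal; also added: ATP as calcium-mobilizing challenge; repeats: one well per compound; control set: ATP-challenged DMSO wells low, unchallenged DMSO wells high; compound: single nominal dose of 5.6 µM per compound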
M1 PAM parental: nonselective activator or artifact in parental CHO-K1 calcium assay | ATP EC20, Fluo-8 calcium fluorescence; 0% at ATP EC20, 100% at ATP max | 360,000 tested, 0.02% active | activation, % at 3 µM;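 active = activation above the run cutoff, the mean activation of all test compounds plus 3 SD, cut at about 40% in these data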;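 note: peak over basal fluorescence ratio in a 140 s read after ATP addition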
CHO-K1 Ca antag: M1 antagonist counterscreen hit in parental CHO-K1 cells. inhibition, % at 3 µM. AID 602250. ATP-induced calcium, Fluo-8 fluorescence. 360,000 tested, 0.6% active;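 active = inhibition above a per-plate cutoff, the plate's mean sample inhibition plus 3 SD, cut at about 24% in these data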;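 note: 0% = DMSO plus EC80 ATP and 100% = DMSO alone without ATP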
OX1R antag-2: antagonists of human orexin 1 receptor; O43613; CHO/OX1R cells, Fluo-8 calcium fluorescence, orexin A; inhibition, % at 5 µM; 330,000 tested, 0.43% active; AID 434989;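 active = inhibition above its plate's threshold, mean inhibition of all tested compounds on the plate plus 3 SD, cut at about 37% in these data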;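 note: 0% = orexin A challenge wells and 100% = SB-334867-A antagonist wells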
CHO-K1 Ca ag: nonselective activator or artifact in parental CHO-K1 cells. Fluo-8 calcium fluorescence; scaled to maximal ATP response, vehicle zero. 360,000 tested, 0.48% active. activation, % at 3 µM; in the data active = activation above about 15%;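 note: untransfected CHO-K1 host cells lacking M1 receptor as counterscreen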
Active calls of the source: *.

What do the screens show for `COc1ccc(NC(=O)c2ccc(Br)c(S(=O)(=O)N3CCOCC3)c2)cc1`?
OX1R antag-1: 34; CHO parental Ca: -1; M1 PAM parental: -16; CHO-K1 Ca antag: 1; OX1R antag-2: -24; CHO-K1 Ca ag: 11

Results for CCC(CC)c1nnc(NC(=O)COc2ccc3c(c2)OCO3)s1 ?
OX1R antag-1: 7; CHO parental Ca: -14; M1 PAM parental: 18; CHO-K1 Ca antag: -7; OX1R antag-2: -14; CHO-K1 Ca ag: 20*

What do the screens show for `Cc1c(Cl)ccc2sc(NC(=O)C3CC3)nc12`?
OX1R antag-1: 44*; CHO parental Ca: 3; M1 PAM parental: 8; CHO-K1 Ca antag: 4; OX1R antag-2: -20; CHO-K1 Ca ag: 1

How did O=C(CCN1C(=O)/C(=C/c2ccccc2F)SC1=S)NCCCN1CCOCC1 do in these assays?
OX1R antag-1: 19; CHO parental Ca: -22; M1 PAM parental: 1; CHO-K1 Ca antag: 5; OX1R antag-2: -28; CHO-K1 Ca ag: 19*

How did CCCCn1c(=NC(=O)c2ccco2)c(C(=O)OCC)cc2c(=O)n3ccccc3nc21 do in these assays?
OX1R antag-1: 76*; CHO parental Ca: -20; M1 PAM parental: 7; CHO-K1 Ca antag: 6; OX1R antag-2: -13; CHO-K1 Ca ag: 1

How did O=C(Cc1coc2ccc3ccccc3c12)NCc1ccccc1 do in these assays?
OX1R antag-1: 27; CHO parental Ca: -16; M1 PAM parental: 17; CHO-K1 Ca antag: -3; OX1R antag-2: -14; CHO-K1 Ca ag: 0

Results for Cc1cc(C)c(C(=O)CSc2n[nH]c(-c3ccncc3)n2)c(C)c1 ?
OX1R antag-1: 41; CHO parental Ca: -7; M1 PAM parental: 1; CHO-K1 Ca antag: 8; OX1R antag-2: -21; CHO-K1 Ca ag: 18*

What do the screens show for `COc1ccc(Cl)cc1Nc1nc(N)c2ccccc2n1`?
OX1R antag-1: 23; CHO parental Ca: 13; M1 PAM parental: 2; CHO-K1 Ca antag: 14; OX1R antag-2: -6; CHO-K1 Ca ag: 0

Results for O=C(Cn1c(=O)oc2cc(S(=O)(=O)N3CCCCCC3)ccc21)NC1CCCCCCC1 ?
OX1R antag-1: 12; CHO parental Ca: 5; M1 PAM parental: 12; CHO-K1 Ca antag: -2; OX1R antag-2: -5; CHO-K1 Ca ag: 0

How did O=C(C[n+]1ccc(C(=O)c2ccccc2)cc1)Nc1ccc(C(F)(F)F)cc1 do in these assays?
OX1R antag-1: 42; CHO parental Ca: -4; M1 PAM parental: 21; CHO-K1 Ca antag: -11; OX1R antag-2: -19; CHO-K1 Ca ag: 1

How did COc1ccc(C(=O)c2nccc3cc(OC)c(OC)cc23)cc1OC do in these assays?
OX1R antag-1: 69*; CHO parental Ca: -6; M1 PAM parental: 0; CHO-K1 Ca antag: -5; OX1R antag-2: -25; CHO-K1 Ca ag: 0

What do the screens show for `Cc1noc(C)c1S(=O)(=O)Nc1ccc(C(=O)N2CCN(c3ccc(Cl)cc3)CC2)cc1`?
OX1R antag-1: 45; CHO parental Ca: 36*; M1 PAM parental: 8; CHO-K1 Ca antag: 22; OX1R antag-2: 49*; CHO-K1 Ca ag: 10

What do the screens show for `NS(=O)(=O)c1cccc(NC(=O)CN2CCN(S(=O)(=O)c3ccc4c(c3)OCCO4)CC2)c1`?
OX1R antag-1: 4; CHO parental Ca: -7; M1 PAM parental: 9; CHO-K1 Ca antag: -2; OX1R antag-2: -14; CHO-K1 Ca ag: 0

Results for O=C(Nc1ccccc1N1CCCCC1)c1cccc([N+](=O)[O-])c1 ?
OX1R antag-1: 19; CHO parental Ca: -24; M1 PAM parental: 9; CHO-K1 Ca antag: -17; OX1R antag-2: -46; CHO-K1 Ca ag: 1

What do the screens show for `O=C1N=c2ccccc2=C1c1[nH]c(=S)[nH]c1O`?
OX1R antag-1: 43*; CHO parental Ca: 5; M1 PAM parental: 20; CHO-K1 Ca antag: -5; OX1R antag-2: -11; CHO-K1 Ca ag: 0

What do the screens show for `O=C1C(Cl)=C(NS(=O)(=O)c2ccc([N+](=O)[O-])cc2)C(=O)c2ccccc21`?
OX1R antag-1: 45*; CHO parental Ca: 12; M1 PAM parental: 13; CHO-K1 Ca antag: -1; OX1R antag-2: 0; CHO-K1 Ca ag: 0

How did COc1ccc(Nc2ccc3c(c2)=NC2(CCCCC2)[N+]=3[O-])cc1 do in these assays?
OX1R antag-1: 39; CHO parental Ca: -19; M1 PAM parental: 10; CHO-K1 Ca antag: -1; OX1R antag-2: -30; CHO-K1 Ca ag: 0

How did CCOC(=O)C1=C(COC(=O)c2ccccc2OC(F)F)NC(=O)NC1C (stereo not drawn) do in these assays?
OX1R antag-1: 4; CHO parental Ca: -10; M1 PAM parental: -18; CHO-K1 Ca antag: -1; OX1R antag-2: -29; CHO-K1 Ca ag: 0

What do the screens show for `COc1ccccc1OCC(=O)N(Cc1nc(-c2ccccc2)no1)C(C)C`?
OX1R antag-1: 25; CHO parental Ca: -8; M1 PAM parental: 13; CHO-K1 Ca antag: -9; OX1R antag-2: 10; CHO-K1 Ca ag: 1

Results for COC(=O)c1c(C)nc2nonc2c1N ?
OX1R antag-1: 65*; CHO parental Ca: 5; M1 PAM parental: 14; CHO-K1 Ca antag: -13; OX1R antag-2: -4; CHO-K1 Ca ag: 2

What do the screens show for `Cn1c(=O)oc2cc(S(=O)(=O)N3CCC(C(=O)NCc4ccccc4)CC3)ccc21`?
OX1R antag-1: -1; CHO parental Ca: -3; M1 PAM parental: 13; CHO-K1 Ca antag: -4; OX1R antag-2: -5; CHO-K1 Ca ag: 0

Results for COCCNC(=O)c1onc(CSc2ccncc2)c1C(=O)NCCOC ?
OX1R antag-1: 1; CHO parental Ca: -12; M1 PAM parental: 10; CHO-K1 Ca antag: -8; OX1R antag-2: -10; CHO-K1 Ca ag: 0

How did COc1ccc(-c2ccc(CN3C(C)C(=O)N(Cc4cn(CC5CCCCC5)nn4)CCS3(=O)=O)cc2)cc1 (stereo not drawn) do in these assays?
M1 PAM parental: -15; CHO-K1 Ca antag: 25*; CHO-K1 Ca ag: 0

Results for CC1CC(C)CN(C(=O)CNC(=O)c2ccc3ccccc3c2)C1 (stereo not drawn) ?
OX1R antag-1: 74*; CHO parental Ca: -10; M1 PAM parental: 16; CHO-K1 Ca antag: -4; OX1R antag-2: -18; CHO-K1 Ca ag: 3

What do the screens show for `CCOC(=O)c1cnc2cc(-c3ccc(C)cc3)nn2c1C`?
M1 PAM parental: 3; CHO-K1 Ca antag: -7; CHO-K1 Ca ag: 0

How did Cc1ccc(O)c(NC(=O)c2ccc3c(c2)C(=O)N(Cc2cccnc2)C3=O)c1 do in these assays?
OX1R antag-1: 22; CHO parental Ca: 0; M1 PAM parental: -25; CHO-K1 Ca antag: 33*; OX1R antag-2: -3; CHO-K1 Ca ag: 9
